# According to ChEMBL document CHEMBL1121423, “2,4-Dihydro-6-phenyl-1H-s-triazolo[4,3-a][1,4]benzoidiazepin-1-ones with antianxiety and antidepressant activity” (1980):
# Assays:
# Type in all cases: functional
# Mus musculus [1] = species on record: Mus musculus; assay: Effect on the prolongation of hypoxic survival time (HS)
# Method in brief: (§1)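 Male albino CF-1 mice, 18-22 g. Compounds were dissolved or suspended in 0.25% aqueous methylcellulose and given intraperitoneally to groups of four or six mice per dose, at multiple dose levels. ED50 was calculated by the Spearman-Karber method.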
# Mus musculus [2] = species on record: Mus musculus; assay: Effect on the antagonism of bicuculline-induced tonic-extensor convulsions (B); method in brief: as §1
# Mus musculus [3] = species on record: Mus musculus; assay: Effect on the antagonism of oxotremorine-induced hypothermia (OX); method in brief: as §1
# Mus musculus [4] = species on record: Mus musculus; assay: Effect on the antagonism of pentylenetetrazole-induced clonic convulsions (P)
# Mus musculus [5] = species on record: Mus musculus; assay: Effect of test compound on the potentiation of apomorphine-induced gnawing (AG) in aggregated mice; method in brief: as §1
# Mus musculus [6] = species on record: Mus musculus; assay: Effect on the potentiation of yohimbine-induced toxicity (Y) in aggregated mice; method in brief: as §1
# Mus musculus [7] = species on record: Mus musculus; assay: Effect on the potentiation of gamma-butyrolactone-induced sleep (gamma-B); method in brief: as §1
# Mus musculus [8] = species on record: Mus musculus; assay: Effect on the antagonism of nicotine-induced tonic-extensor convulsions (TE) in mice; method in brief: as §1
# Mus musculus [9] = species on record: Mus musculus; assay: Effect on the antagonism of nicotine-induced death (D); method in brief: as §1
Compound,ED50 (Mus musculus [1]) [mg/kg],"ED50 (Mus musculus [2]; Mus musculus, read-out: ED50) [mg/kg]",ED50 (Mus musculus [3]) [mg/kg],ED50 (Mus musculus [4]) [mg/kg],ED50 (Mus musculus [5]) [mg/kg],ED50 (Mus musculus [6]) [mg/kg],ED50 (Mus musculus [7]) [mg/kg],"ED50 (Mus musculus [8]; Mus musculus, read-out: ED50) [mg/kg]","ED50 (Mus musculus [9]; Mus musculus, read-out: ED50) [mg/kg]",ED50 (Mus musculus [2]) [mg/kg],ED50 (Mus musculus [8]) [mg/kg],ED50 (Mus musculus [9]) [mg/kg]
Oc1nnc2n1-c1ccc(Cl)cc1C(c1ccccc1)=NC2,> 50,40,> 50,5.6,> 50,> 50,6,1.4,1.6,–,–,–
CCN(CC)CCCCn1nc2n(c1=O)-c1ccc(Cl)cc1C(c1ccccc1Cl)=NC2,7,> 12.5,10.5,4.4,> 12.5,> 12.5,12.5,0.8,0.8,–,–,–
Oc1nnc2n1-c1ccc(Cl)cc1C(c1ccccc1Cl)=NC2,> 50,1,> 50,0.08,> 50,> 50,0.4,0.025,0.025,–,–,–
Cn1nc2n(c1=O)-c1ccc(Cl)cc1C(c1ccccc1Cl)=NC2,2.2,–,–,0.14,–,–,–,0.002,0.002,–,–,–
CCN(CC)CCn1nc2n(c1=O)-c1ccc(Cl)cc1C(c1ccccc1Cl)=NC2,4,0.7,> 100,0.45,> 100,> 100,0.4,0.09,0.1,–,–,–
CN(C)CCn1nc2n(c1=O)-c1ccc(Cl)cc1C(c1ccccc1)=NC2,30,6,> 100,3.2,> 100,> 100,5,0.89,1.4,–,–,–
CN(C)CCCn1nc2n(c1=O)-c1ccc(Cl)cc1C(c1ccccc1Cl)=NC2,> 50,14.9,> 50,6.3,7.4,> 50,2.2,0.9,1.1,–,–,–
CN1CCN(CCn2nc3n(c2=O)-c2ccc(Cl)cc2C(c2ccccc2)=NC3)CC1,10.5,17.7,14.9,8.8,> 50,> 50,5.3,8,8,–,–,–
CC(CN(C)C)Cn1nc2n(c1=O)-c1ccc(Cl)cc1C(c1ccccc1Cl)=NC2 (stereo not given),40,7,> 50,–,> 50,> 50,2,1,1.1,–,–,–
CN1CCN(CCn2nc3n(c2=O)-c2ccc(Cl)cc2C(c2ccccc2Cl)=NC3)CC1,3.1,3.1,12.5,0.3,> 25,> 25,0.2,–,–,–,–,–
CN1CCN(CCCn2nc3n(c2=O)-c2ccc(Cl)cc2C(c2ccccc2Cl)=NC3)CC1,> 30,> 25,25,3.7,> 25,25,3.7,0.4,0.5,–,–,–
O=c1n(CCCN2CCN(CCO)CC2)nc2n1-c1ccc(Cl)cc1C(c1ccccc1Cl)=NC2,20,12.5,> 25,6.3,> 30,> 25,2,0.5,0.56,–,–,–
CN(C)CCCn1nc2n(c1=O)-c1ccc(Cl)cc1C(c1ccccc1)=NC2,> 50,40,> 50,32,> 50,> 50,10,3.6,3.6,–,–,–
CNCCCn1nc2n(c1=O)-c1ccc(Cl)cc1C(c1ccccc1Cl)=NC2,9,> 50,> 50,14.9,> 50,> 50,25,1.4,1.4,–,–,–
Cn1nc2n(c1=O)-c1ccc(Cl)cc1C(c1ccccc1)=NC2,–,3,> 50,2.5,> 50,> 50,–,0.63,0.63,2,1,1.1
CCN(CC)CCn1nc2n(c1=O)-c1ccc(Cl)cc1C(c1ccccc1)=NC2,> 50,10,> 50,4,> 50,> 50,1,1.3,1.3,–,–,–
O=c1n(CCCN2CCN(c3ccccc3)CC2)nc2n1-c1ccc(Cl)cc1C(c1ccccc1Cl)=NC2,> 50,> 50,> 50,> 50,> 50,> 50,> 50,40,40,–,–,–
CCN(CC)CCCn1nc2n(c1=O)-c1ccc(Cl)cc1C(c1ccccc1Cl)=NC2,10,> 50,> 25,8.8,> 50,> 50,5.3,1.1,1.3,–,–,–
CN(C)Cc1nnc2n1-c1ccc(Cl)cc1C(c1ccccc1)=NC2 [ADINAZOLAM],5,0.7,5.3,0.9,5.3,–,1.6,0.11,0.13,–,–,–
CN1C(=O)CN=C(c2ccccc2)c2cc(Cl)ccc21 [DIAZEPAM],0.2,2.6,> 50,0.1,> 50,> 50,0.035,0.28,0.28,–,–,–
CN(C)CCCN1c2ccccc2CCc2ccccc21 [IMIPRAMINE],> 50,21,1,–,1,4,18,7,7,–,–,–
